Measurements published in the M2OR odorant receptor database.

How the values were obtained:
Settings in all cases: stereoisomer not certain
OR52I1 (Homo sapiens) = target: T1, OR52I1 (Homo sapiens) (UniProt Q8NGK6)
T1 sequence (whole entry): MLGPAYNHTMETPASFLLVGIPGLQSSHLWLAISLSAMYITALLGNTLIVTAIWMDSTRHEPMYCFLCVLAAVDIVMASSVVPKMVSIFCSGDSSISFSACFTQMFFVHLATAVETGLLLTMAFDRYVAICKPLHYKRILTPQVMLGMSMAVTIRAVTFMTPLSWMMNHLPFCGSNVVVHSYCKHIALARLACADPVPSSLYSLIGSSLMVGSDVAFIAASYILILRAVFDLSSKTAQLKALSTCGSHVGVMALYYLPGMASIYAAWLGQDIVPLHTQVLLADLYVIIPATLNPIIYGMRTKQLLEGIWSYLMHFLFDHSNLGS
Method in brief: (§1)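 Transient luciferase assays in mammalian cell lines were common, though methods varied by source. The values come from published papers and their supplementary material, with extra details from the original authors when needed. Responsive refers to a measured signal the original authors judged statistically different from baseline, and non-responsive (inactive) to the remainder.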

OR52I2 (Homo sapiens) = target: T2, OR52I2 (Homo sapiens) (UniProt Q8NH67)
T2 sequence (whole entry): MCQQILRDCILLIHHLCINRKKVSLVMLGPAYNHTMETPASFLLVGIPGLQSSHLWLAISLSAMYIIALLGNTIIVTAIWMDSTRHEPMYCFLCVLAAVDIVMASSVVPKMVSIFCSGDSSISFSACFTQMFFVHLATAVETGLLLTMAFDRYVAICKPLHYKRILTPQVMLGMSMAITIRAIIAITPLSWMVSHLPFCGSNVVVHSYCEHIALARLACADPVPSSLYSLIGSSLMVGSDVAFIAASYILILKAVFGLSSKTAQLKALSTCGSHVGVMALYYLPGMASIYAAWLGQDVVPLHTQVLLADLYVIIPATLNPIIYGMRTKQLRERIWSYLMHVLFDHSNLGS
Method in brief: as §1

OR52J3 (Homo sapiens) = OR52J3 (Homo sapiens) (UniProt Q8NH60)
Method in brief: as §1

OR52K1 (Homo sapiens) = target: T3, OR52K1 (Homo sapiens) (UniProt Q8NGK4)
T3 sequence (whole entry): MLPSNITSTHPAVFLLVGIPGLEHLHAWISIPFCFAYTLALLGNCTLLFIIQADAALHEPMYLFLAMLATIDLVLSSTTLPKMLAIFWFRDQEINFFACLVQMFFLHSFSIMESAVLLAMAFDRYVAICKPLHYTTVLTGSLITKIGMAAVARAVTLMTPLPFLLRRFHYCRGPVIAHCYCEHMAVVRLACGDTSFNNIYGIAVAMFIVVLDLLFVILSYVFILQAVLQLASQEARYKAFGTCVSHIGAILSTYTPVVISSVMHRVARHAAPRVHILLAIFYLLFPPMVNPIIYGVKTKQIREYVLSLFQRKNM
Method in brief: as §1

OR52K2 (Homo sapiens) = target: T4, OR52K2 (Homo sapiens) (UniProt Q8NGK3)
T4 sequence (whole entry): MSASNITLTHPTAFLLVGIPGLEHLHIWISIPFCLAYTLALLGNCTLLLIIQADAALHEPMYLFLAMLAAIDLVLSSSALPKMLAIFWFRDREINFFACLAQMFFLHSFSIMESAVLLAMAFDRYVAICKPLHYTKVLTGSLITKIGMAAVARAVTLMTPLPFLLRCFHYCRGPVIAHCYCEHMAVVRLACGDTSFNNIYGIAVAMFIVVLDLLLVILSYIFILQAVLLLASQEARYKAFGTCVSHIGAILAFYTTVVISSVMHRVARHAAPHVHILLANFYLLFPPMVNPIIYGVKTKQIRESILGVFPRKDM
Method in brief: as §1

OR52L1 (Homo sapiens) = target: T5, OR52L1 (Homo sapiens) (UniProt Q8NGH7)
T5 sequence (whole entry): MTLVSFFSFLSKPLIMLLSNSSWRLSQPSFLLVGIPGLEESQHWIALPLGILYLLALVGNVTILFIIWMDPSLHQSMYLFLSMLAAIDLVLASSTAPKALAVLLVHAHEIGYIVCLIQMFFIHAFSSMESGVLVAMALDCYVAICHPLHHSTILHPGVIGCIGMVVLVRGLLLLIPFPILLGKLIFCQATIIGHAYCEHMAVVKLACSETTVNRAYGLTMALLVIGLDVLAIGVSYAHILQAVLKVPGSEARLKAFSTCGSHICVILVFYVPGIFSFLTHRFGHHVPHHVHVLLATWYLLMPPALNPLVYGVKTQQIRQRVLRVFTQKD
Method in brief: as §1

OR52M1 (Homo sapiens) = target: T6, OR52M1 (Homo sapiens) (UniProt Q8NGK5)
T6 sequence (whole entry): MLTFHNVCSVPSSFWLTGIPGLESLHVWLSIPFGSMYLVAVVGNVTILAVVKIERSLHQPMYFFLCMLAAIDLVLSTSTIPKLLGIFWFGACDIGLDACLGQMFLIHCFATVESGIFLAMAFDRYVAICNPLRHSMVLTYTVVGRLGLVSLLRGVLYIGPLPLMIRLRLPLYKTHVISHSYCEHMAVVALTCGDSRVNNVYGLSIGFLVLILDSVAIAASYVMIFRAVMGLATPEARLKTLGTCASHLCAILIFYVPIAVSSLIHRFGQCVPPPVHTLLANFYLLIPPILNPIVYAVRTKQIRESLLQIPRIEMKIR
Method in brief: as §1

OR52N1 (Homo sapiens) = target: T7, OR52N1 (Homo sapiens) (UniProt Q8NH53)
T7 sequence (whole entry): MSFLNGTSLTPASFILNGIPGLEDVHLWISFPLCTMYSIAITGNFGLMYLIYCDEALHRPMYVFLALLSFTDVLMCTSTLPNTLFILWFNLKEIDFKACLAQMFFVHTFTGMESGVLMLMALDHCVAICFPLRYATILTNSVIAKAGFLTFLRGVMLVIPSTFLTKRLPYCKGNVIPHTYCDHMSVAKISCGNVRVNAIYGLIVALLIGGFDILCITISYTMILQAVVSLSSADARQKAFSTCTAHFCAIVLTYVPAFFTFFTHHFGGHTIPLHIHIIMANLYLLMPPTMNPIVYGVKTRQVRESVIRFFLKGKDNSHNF
Method in brief: as §1

OR52N2 (Homo sapiens) = target: T8, OR52N2 (Homo sapiens) (UniProt Q8NGI0)
T8 sequence (whole entry): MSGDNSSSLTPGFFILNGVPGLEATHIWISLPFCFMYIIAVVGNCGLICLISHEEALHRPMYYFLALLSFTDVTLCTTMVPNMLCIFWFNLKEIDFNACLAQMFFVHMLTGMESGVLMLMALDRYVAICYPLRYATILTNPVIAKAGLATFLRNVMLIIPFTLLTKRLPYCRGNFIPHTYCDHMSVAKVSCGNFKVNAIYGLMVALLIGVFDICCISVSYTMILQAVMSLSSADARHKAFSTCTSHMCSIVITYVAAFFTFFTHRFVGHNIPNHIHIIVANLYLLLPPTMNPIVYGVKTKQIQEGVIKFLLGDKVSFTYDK
Method in brief: as §1

OR52N4 (Homo sapiens) = target: T9, OR52N4 (Homo sapiens) (UniProt Q8NGI2)
T9 sequence (whole entry): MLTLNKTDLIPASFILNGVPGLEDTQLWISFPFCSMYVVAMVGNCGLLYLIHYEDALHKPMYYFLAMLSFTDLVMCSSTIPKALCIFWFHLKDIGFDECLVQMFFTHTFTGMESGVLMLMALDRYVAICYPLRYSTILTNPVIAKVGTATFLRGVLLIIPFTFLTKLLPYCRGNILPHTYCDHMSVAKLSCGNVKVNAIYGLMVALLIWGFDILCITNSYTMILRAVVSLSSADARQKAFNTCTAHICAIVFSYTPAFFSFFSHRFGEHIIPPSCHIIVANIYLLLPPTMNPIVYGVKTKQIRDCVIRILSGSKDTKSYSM
Method in brief: as §1

OR52N5 (Homo sapiens) = target: T10, OR52N5 (Homo sapiens) (UniProt Q8NH56)
T10 sequence (whole entry): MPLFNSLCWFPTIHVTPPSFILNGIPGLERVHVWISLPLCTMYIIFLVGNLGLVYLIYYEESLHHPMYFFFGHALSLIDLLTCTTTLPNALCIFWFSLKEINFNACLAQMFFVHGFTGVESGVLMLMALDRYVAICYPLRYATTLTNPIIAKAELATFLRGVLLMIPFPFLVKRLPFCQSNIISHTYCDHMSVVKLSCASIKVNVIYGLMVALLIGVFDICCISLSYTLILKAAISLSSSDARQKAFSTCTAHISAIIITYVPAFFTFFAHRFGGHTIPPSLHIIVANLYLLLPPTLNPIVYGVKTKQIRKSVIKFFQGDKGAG
Method in brief: as §1

OR52R1 (Homo sapiens) = target: T11, OR52R1 (Homo sapiens) (UniProt Q8NGF1)
T11 sequence (whole entry): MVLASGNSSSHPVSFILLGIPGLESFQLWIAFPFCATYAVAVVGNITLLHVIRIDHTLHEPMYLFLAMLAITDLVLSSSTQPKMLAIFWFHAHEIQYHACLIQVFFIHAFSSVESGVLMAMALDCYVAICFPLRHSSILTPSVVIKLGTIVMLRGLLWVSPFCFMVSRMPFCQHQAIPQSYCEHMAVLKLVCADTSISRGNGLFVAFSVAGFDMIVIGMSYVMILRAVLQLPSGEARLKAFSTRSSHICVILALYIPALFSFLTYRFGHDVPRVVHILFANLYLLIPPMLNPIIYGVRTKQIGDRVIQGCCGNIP
Method in brief: as §1

OR52W1 (Homo sapiens) = target: T12, OR52W1 (Homo sapiens) (UniProt Q6IF63)
T12 sequence (whole entry): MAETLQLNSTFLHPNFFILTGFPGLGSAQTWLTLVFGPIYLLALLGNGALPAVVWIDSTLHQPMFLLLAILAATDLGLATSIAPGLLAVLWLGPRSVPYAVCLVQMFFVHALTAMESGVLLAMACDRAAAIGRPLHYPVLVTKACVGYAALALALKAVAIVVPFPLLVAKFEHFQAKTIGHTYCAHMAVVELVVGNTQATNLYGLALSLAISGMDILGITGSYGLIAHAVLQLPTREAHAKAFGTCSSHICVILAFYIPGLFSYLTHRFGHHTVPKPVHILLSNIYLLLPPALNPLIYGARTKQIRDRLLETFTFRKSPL
Method in brief: as §1

OR56A1 (Homo sapiens) = target: T13, OR56A1 (Homo sapiens) (UniProt Q8NGH5)
T13 sequence (whole entry): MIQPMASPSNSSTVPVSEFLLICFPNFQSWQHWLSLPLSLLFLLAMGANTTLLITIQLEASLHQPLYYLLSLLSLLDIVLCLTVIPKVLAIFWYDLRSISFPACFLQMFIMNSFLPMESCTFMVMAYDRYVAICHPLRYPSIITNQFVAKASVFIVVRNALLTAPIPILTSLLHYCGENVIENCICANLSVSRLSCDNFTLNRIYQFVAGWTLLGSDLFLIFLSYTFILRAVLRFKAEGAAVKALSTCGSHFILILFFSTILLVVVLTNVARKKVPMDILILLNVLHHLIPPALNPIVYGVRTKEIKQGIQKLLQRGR
Method in brief: as §1

OR56A3 (Homo sapiens) = target: T14, OR56A3 (Homo sapiens) (UniProt Q8NH54)
T14 sequence (whole entry): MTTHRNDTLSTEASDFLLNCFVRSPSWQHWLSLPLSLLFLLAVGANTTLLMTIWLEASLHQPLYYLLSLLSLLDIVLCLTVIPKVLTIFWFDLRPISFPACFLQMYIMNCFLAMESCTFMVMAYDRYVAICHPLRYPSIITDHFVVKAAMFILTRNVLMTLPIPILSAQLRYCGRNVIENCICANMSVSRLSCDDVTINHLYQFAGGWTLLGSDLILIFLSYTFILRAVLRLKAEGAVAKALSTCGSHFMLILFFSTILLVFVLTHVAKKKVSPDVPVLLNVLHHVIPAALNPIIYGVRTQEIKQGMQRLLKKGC
Method in brief: as §1

OR56A4 (Homo sapiens) = target: T15, OR56A4 (Homo sapiens) (UniProt Q8NGH8)
T15 sequence (whole entry): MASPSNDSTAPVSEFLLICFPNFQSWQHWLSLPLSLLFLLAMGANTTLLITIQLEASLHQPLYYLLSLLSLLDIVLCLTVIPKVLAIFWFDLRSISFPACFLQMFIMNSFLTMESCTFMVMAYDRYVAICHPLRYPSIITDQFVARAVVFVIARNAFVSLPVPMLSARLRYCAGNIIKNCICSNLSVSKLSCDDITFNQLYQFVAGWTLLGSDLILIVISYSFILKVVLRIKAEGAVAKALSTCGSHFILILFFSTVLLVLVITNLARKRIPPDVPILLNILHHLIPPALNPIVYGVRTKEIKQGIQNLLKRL
Method in brief: as §1

OR56A5 (Homo sapiens) = target: T16, OR56A5 (Homo sapiens) (UniProt P0C7T3)
T16 sequence (whole entry): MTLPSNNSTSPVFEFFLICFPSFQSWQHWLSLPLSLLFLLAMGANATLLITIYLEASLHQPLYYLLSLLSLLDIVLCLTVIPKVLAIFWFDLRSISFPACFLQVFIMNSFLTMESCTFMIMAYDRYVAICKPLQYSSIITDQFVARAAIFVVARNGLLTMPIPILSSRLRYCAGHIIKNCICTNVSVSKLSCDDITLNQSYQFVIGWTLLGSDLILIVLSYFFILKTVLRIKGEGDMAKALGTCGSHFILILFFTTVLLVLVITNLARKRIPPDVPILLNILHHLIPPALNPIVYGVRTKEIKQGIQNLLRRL
Method in brief: as §1

OR56B1 (Homo sapiens) = target: T17, OR56B1 (Homo sapiens) (UniProt Q8NGI3)
T17 sequence (whole entry): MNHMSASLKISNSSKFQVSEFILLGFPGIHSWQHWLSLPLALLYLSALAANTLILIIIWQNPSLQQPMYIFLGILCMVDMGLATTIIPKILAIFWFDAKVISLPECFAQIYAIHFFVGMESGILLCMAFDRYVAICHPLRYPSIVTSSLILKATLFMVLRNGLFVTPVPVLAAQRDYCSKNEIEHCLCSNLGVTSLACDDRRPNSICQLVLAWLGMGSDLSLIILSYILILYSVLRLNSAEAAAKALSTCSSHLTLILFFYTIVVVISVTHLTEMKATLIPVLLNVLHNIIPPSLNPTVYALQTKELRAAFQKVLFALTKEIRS
Method in brief: as §1

Measured: odorant receptor agonist call

Chain of OR52J3 (Homo sapiens) (Q8NH60 whole entry): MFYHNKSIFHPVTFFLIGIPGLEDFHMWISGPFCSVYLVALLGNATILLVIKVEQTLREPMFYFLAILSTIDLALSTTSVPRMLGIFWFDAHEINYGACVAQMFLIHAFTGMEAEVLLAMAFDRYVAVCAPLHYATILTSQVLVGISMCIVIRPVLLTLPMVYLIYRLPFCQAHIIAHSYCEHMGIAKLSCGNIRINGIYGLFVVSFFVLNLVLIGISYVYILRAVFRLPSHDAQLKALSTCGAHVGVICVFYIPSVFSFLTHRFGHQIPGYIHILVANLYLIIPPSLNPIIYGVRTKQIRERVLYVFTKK

CCCCCC(=O)C(C)C(C)=O (stereo unspecified)
inactive: all assays above

CCC(S)C(C)CO (stereo unspecified)
inactive: all assays above
